Test results: the RNAGym collection of RNA variant scans (doi:10.1126/science.aae0568)
Variants at the floor of the assay were thinned out.

B1: tRNA (parent)
chain: GUUCCGUUGGCGUAAUGGUAACGCGUCUCCCUCCUAAGGAGAAGACUGCGGGUUCGAGUCCCGUACGGAACG

Variants of: B1
Test: yeast fitness relative to wild type (ratio to wild type); higher = fitter; tRNA-Arg(CCU), competitive growth, 37 C, YPD
Method in brief: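 A pool of Saccharomyces cerevisiae strains, each with a tRNA-Arg(CCU) gene variant at the native genomic locus, was competed in YPD at 37°C for 24 hours across six parallel replicates. The variants had been chemically synthesised at a 3% per-site mutation rate over 69 sites, and gene amplicons before and after competition were read by 100-nucleotide paired-end sequencing. Darwinian fitness relative to wild type rested on changes in genotype frequencies. Genotypes required ≥ 100 starting reads, and estimates < 0.5 were set to 0.5.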

Row | Variant | yeast fitness
1 | U2A G48C G50A | 0.732
2 | U2C C29A A57C | ≤ 0.5
3 | U2A G52A C61A | ≤ 0.5
4 | U2A G6C A37U | ≤ 0.5
5 | U2C A15C C60A | ≤ 0.5
6 | U2A G48A G50C U59C C60A | ≤ 0.5
7 | U2C C31A G38C G50A | 0.604
8 | U2C A15U C30G C55U | 0.666
9 | U2C A40C A42U C49G C66G | ≤ 0.5
10 | U2A G10A A20U C22G G44C C61G | 0.502
11 | U2C C4U A70C | 0.733
12 | U2A C24G A37C G56C | ≤ 0.5
13 | U2A G9A A37G G58A | ≤ 0.5
14 | U2C C24G C61G | ≤ 0.5
15 | U2C C5A C24A | ≤ 0.5
16 | U2A C31G G39C A42G C49U C60G | ≤ 0.5
17 | U2C C55G G56C A69U | ≤ 0.5
18 | U2C C4A C11U C29U G67A A70U | ≤ 0.5
19 | U2C C4U G25C C29U C66A | ≤ 0.5
20 | U2A C11U U19G A42U G48A | ≤ 0.5
21 | U2A U28C | 0.835
22 | U2A U26C C33G A42C C49G G58C C62G | ≤ 0.5
23 | U2A U53G | ≤ 0.5
24 | U2A G17C C46U U59A | ≤ 0.5

Row | Variant | yeast fitness
25 | U2C C4U C46U G50U C55U | ≤ 0.5
26 | U2C C11A G41C C61A | ≤ 0.5
27 | U2A G25C A70G | 0.568
28 | U2C A15C C29U | ≤ 0.5
29 | U2A G23A C29G | 0.666
30 | U2A C31U | 0.921
31 | U2A C31G | 0.864
32 | U2A C31A | 0.815
33 | U2C C30U C33U | 0.512
34 | U2C A40U G50A | 0.571
35 | U2A U3A G51A C61G | 0.513
36 | U2A U16A G56C A57G | ≤ 0.5
37 | U2A U8A A42U G52C | ≤ 0.5
38 | U2C C4A U8C G18C U35C G63A | ≤ 0.5
39 | U2A U16C A45C | 0.651
40 | U2A G23A G68U | ≤ 0.5
41 | U2A C11U G23A C29G | 0.527
42 | U2C C29A G63A | ≤ 0.5
43 | U2A C49U | 0.981
44 | U2C C11G A37G G51C A57G | 0.632
45 | U2A U19G A20U U64C | ≤ 0.5
46 | U2C C4U | 0.969
47 | U2A U19G A70U | 0.68
48 | U2C A20U U28A G67U | 0.579

Row | Variant | yeast fitness
49 | U2C C24U G25C U26A A57G | 0.878
50 | U2A G48A A57U A65U C66A | ≤ 0.5
51 | U2A G41A C66U | ≤ 0.5
52 | U2C C4U C62U | 0.698
53 | U2A U8C A42U | 0.64
54 | U2A U28A C55G | ≤ 0.5
55 | U2A U19A A20C G25A U26A | ≤ 0.5
56 | U2C C4U A36G G44C | 0.615
57 | U2C A20U G38C | ≤ 0.5
58 | U2C A37U U53A | 0.727
59 | U2C A21U C30U | ≤ 0.5
60 | U2C C29U A37G C66U | 0.578
61 | U2A C30U A42G C60G C62G A65G C66U | ≤ 0.5
62 | U2C C11A C22G U54C G56A | ≤ 0.5
63 | U2C A14G C31G G58A | ≤ 0.5
64 | U2C C46A | 0.942
65 | U2C C11A | ≤ 0.5
66 | U2C A14U | 0.764
67 | U2C C4U U47A | 0.525
68 | U2A G41A | 0.773
69 | U2C C24U G44C | ≤ 0.5
70 | U2A C24U U47C C60U | ≤ 0.5
71 | U2C C24G A42U G67A | ≤ 0.5
72 | U2A C27U A36G | 0.578

Row | Variant | yeast fitness
73 | U2A C27U A36C | ≤ 0.5
74 | U2A G10A A20G U35C | ≤ 0.5
75 | U2A U32A A69C | 0.612
76 | U2C C11A G12A U35G U59A | ≤ 0.5
77 | U2A G9C U16G U32G U47A A57C C62U | ≤ 0.5
78 | U2A C33A C34U G56A | 0.542
79 | U2A G41C U59A C61A C66U G68C | ≤ 0.5
80 | U2A U8C G23A C29G | ≤ 0.5
81 | U2A C31U A37U | ≤ 0.5
82 | U2A G39C A70G | ≤ 0.5
83 | U2C A37G C49G A57U G68C A70G | ≤ 0.5
84 | U2A U54C | 0.932
85 | U2C C5U A40U G50A | ≤ 0.5
86 | U2A G25C A45U | 0.585
87 | U2C A14G G18A U32A G44A A65C | 0.539
88 | U2C C24A C49A | ≤ 0.5
89 | U2A G18C | 0.592
90 | U2C C11G C22G | ≤ 0.5
91 | U2C A20U | 0.91
92 | U2C A37G G39A | ≤ 0.5
93 | U2A G9C A14C C34U C60G | 0.551
94 | U2C C11U G56C C62U | ≤ 0.5
95 | U2A U16A C55G C60A | ≤ 0.5
96 | U2A C61U | 0.768

Row | Variant | yeast fitness
97 | U2C A65G G68A A69C | 0.563
98 | U2A C24G C31U C33G A42C A43U A65U | ≤ 0.5
99 | U2A G9C U13A A15G C33A A37U G50C C61U | 0.58
100 | U2A U7G A42G A45U G52A U64C A69U | ≤ 0.5
101 | U2A U3A G63C | ≤ 0.5
102 | U2C C29G | 0.626
103 | U2C C29A | 0.659
104 | U2C C29U | 0.81
105 | U2C A15C U19C C22G U59C C60G | ≤ 0.5
106 | U2A G6C U7C G12A C30A G44A C66A | ≤ 0.5
107 | U2C C24G U26A C31G | 0.639
108 | U2C A43U G44C | ≤ 0.5
109 | U2A U7A | 0.666
110 | U2A U28C G41C U54A G67U | ≤ 0.5
111 | U2C C30A U47C A65C C66G | ≤ 0.5
112 | U2A U3G C29G C30G C46G | 0.612
113 | U2A U3G C29G C30G C46A | ≤ 0.5
114 | U2C C31G U35A | ≤ 0.5
115 | U2A C24U A45U G67A | ≤ 0.5
116 | U2C A40C C66A | ≤ 0.5
117 | U2A U26C C55U | ≤ 0.5
118 | U2A G25A U32C | 0.903
119 | U2A U19A A20C U26A A43G | ≤ 0.5
120 | U2C C22G G51C A70G | ≤ 0.5

Row | Variant | yeast fitness
121 | U2A G6A C11U C31G A69U | ≤ 0.5
122 | U2C C27G U28A C61U | ≤ 0.5
123 | U2A G23A C29G C49U | 0.575
124 | U2A U3A U7A A57G | ≤ 0.5
125 | U2C C11A C34G G51A | ≤ 0.5
126 | U2C C4A G18C G63A | 0.633
127 | U2A G12A A21C | 0.515
128 | U2C C22U A69C | 0.511
129 | U2A G9C G50A U64A | ≤ 0.5
130 | U2C A14U C29U | 0.626
131 | U2A G41C G50C C62G C66G | ≤ 0.5
132 | U2A G23C C27U C31G A42C C61U | ≤ 0.5
133 | U2A U8A C33U A43U | ≤ 0.5
134 | U2A U16G A43C U54G | ≤ 0.5
135 | U2C A14G C29A C33G C66A | ≤ 0.5
136 | U2C A15U U16A | 0.62
137 | U2A G6C G38A G68A | ≤ 0.5
138 | U2A G68A | 0.825
139 | U2A U3C C24G C33G C66U | ≤ 0.5
140 | U2C C24A C33A C46U | ≤ 0.5
141 | U2A C66G | 0.715
142 | U2A C66U | 0.739
143 | U2A G17A A45G | 0.587
144 | U2A U16C C30A A43C | ≤ 0.5

Row | Variant | yeast fitness
145 | U2C C49U | 0.808
146 | U2A C61U A70G | 0.571
147 | U2A U16G C66G G68C | ≤ 0.5
148 | U2A C29A A42G C49U U54A C60G G68A | ≤ 0.5
149 | U2A U28C C49U C62G | ≤ 0.5
150 | U2A U16C C30A G56A G68C | 0.541
151 | U2C A40U | 1.05
152 | U2C C5A C29G G48A A69U | ≤ 0.5
153 | U2C C24U A70C | 0.708
154 | U2A C27U G67A | 0.531
155 | U2A G12C C34G A65U | ≤ 0.5
156 | U2A G38C | 0.635
157 | U2C A14G G18A U32A A45C A69C | ≤ 0.5
158 | U2C C24G C33G U53C C55U A70G | ≤ 0.5
159 | U2C C11A C22G G41A A43C G51C C66U G67U | 0.584
160 | U2C C11A C22G G41A A43C G51C C66U G67C | ≤ 0.5
161 | U2A C24U | 0.95
162 | U2C C27G U28A A43U C61A C62U A65U A69C | ≤ 0.5
163 | U2A U28A A37C G58C A69G | ≤ 0.5
164 | U2C A14C U35C | ≤ 0.5
165 | U2A C55A A69U | ≤ 0.5
166 | U2A U8A C34A A65U | ≤ 0.5
167 | U2C A15U A20U A69U | ≤ 0.5
